From ChEMBL document CHEMBL3351600, “Sulfur, selenium and tellurium pseudopeptides: synthesis and biological evaluation” (Bioorg Med Chem, 2014)
Activity calls are given as the source filed them. The rule behind the calls is not given here.

Legend:
[1] = Lipophilicity, log K of the compound by HPLC analysis
Saccharomyces cerevisiae = test: Antimicrobial activity against Saccharomyces cerevisiae assessed as inhibition at 20 ug/6 mm disk after 1 to 2 days by agar diffusion assay; format: functional
Method in brief: (§1)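 Standard agar diffusion: 6-mm paper disks loaded with 20 µg of compound were placed on inoculated plates. Inhibition-zone diameter (mm) was read after 1 and 2 days of growth.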

Mycolicibacterium phlei = test: Antimicrobial activity against Mycobacterium phlei assessed as inhibition at 20 ug/6 mm disk after 1 to 2 days by agar diffusion assay; format: functional; method in brief: as §1
[2] = Octanol-water partition coefficient, log P of the compound by HPLC analysis; format: physicochemical
Method in brief: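 Lipophilicity was measured by reversed-phase HPLC on a Nucleosil C18 column with isocratic water/methanol (3:1) at 0.5 ml/min and UV detection at 230 and 245 nm. Dead time was set with thiourea (t0 0.728 min). Retention factor was k = (tR − t0)/t0, and log P came from a calibration against at least six reference compounds.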

Candida albicans = test: Antimicrobial activity against Candida albicans assessed as inhibition at 20 ug/6 mm disk after 1 to 2 days by agar diffusion assay; format: functional; method in brief: as §1
Klebsiella pneumoniae = test: Antimicrobial activity against Klebsiella pneumoniae assessed as inhibition at 20 ug/6 mm disk after 1 to 2 days by agar diffusion assay; format: functional; method in brief: as §1
Escherichia coli = test: Antimicrobial activity against Escherichia coli tolC assessed as inhibition at 20 ug/6 mm disk after 1 to 2 days by agar diffusion assay; format: functional; method in brief: as §1
Staphylococcus aureus = test: Antimicrobial activity against Staphylococcus aureus assessed as inhibition at 20 ug/6 mm disk after 1 to 2 days by agar diffusion assay; format: functional; method in brief: as §1
A-431 [3] = test: Cytotoxicity against human A431 cells assessed as cell viability after 24 hrs incubation by MTT assay; format: functional, cell-based; conditions: A-431, 24 h
Method in brief: (§2)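 Cell lines came from DSMZ; primary human fibroblasts served as non-cancer controls. Cells were grown in medium with 10% FCS, seeded at 50,000 cells/ml, and grown 2 days at 37 °C, 10% CO2. Serial dilutions were then added for 24 h. MTT (final 0.5 mg/ml) was added for 2 h. Formazan was pelleted, PBS-washed, dissolved in isopropanol/0.4% HCl and read at 590 nm. Two parallel experiments were run. IC50 was taken as the concentration giving 50% of untreated-control absorbance.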

A-431 [4] = test: Reduction in ROS in human A431 cells assessed as decrease in hydrogen peroxide level at 0.1 to 10 ng/ml after 1 hr by DCHFA assay; format: functional, cell-based
Method in brief: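 A-431 cells were seeded at 10^5 per well and exposed to a range of compound concentrations for 1 h. They were then loaded with DCHFA probe for 30 min in the dark. Fluorescence was read immediately at ex/em 485/528 nm and expressed as arbitrary units per 10^5 cells.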

Micrococcus luteus = test: Antimicrobial activity against Micrococcus luteus assessed as inhibition at 20 ug/6 mm disk after 1 to 2 days by agar diffusion assay; format: functional; method in brief: as §1
[5] = Cytotoxicity against human fibroblasts assessed as cell viability after 24 hrs incubation by MTT assay; format: cell-based; conditions: Fibroblast; method in brief: as §2
Aspergillus niger = test: Antimicrobial activity against Aspergillus niger assessed as inhibition at 20 ug/6 mm disk after 1 to 2 days by agar diffusion assay; format: functional; method in brief: as §1
MCF7 = test: Cytotoxicity against human MCF7 cells assessed as cell viability after 24 hrs incubation by MTT assay; format: functional, cell-based; conditions: MCF7, 24 h; method in brief: as §2
Pseudomonas aeruginosa = test: Antimicrobial activity against Pseudomonas aeruginosa assessed as inhibition at 20 ug/6 mm disk after 1 to 2 days by agar diffusion assay; format: functional; method in brief: as §1
A-431 [6] = test: Reduction in ROS in human A431 cells assessed as decrease in hydrogen peroxide level at 1 to 100 ng/ml after 1 hr by DCHFA assay; format: functional, cell-based
Method in brief: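 A-431 cells (10^5 per well) were treated with a range of compound concentrations for 1 h. They were then loaded with DCHFA probe for 30 min in the dark. Fluorescence (ex 485/em 528 nm) was read immediately and expressed as arbitrary units per 10^5 cells.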

SMILES | log K [1] | Retention_time [min] | logP [2] | diameter of the inhibition zone (DIZ) (Saccharomyces cerevisiae) [mm] | diameter of the inhibition zone (DIZ) (Mycolicibacterium phlei) [mm] | diameter of the inhibition zone (DIZ) (Candida albicans) [mm] | diameter of the inhibition zone (DIZ) (Klebsiella pneumoniae) [mm] | diameter of the inhibition zone (DIZ) (Escherichia coli) [mm] | diameter of the inhibition zone (DIZ) (Staphylococcus aureus) [mm] | IC50 (A-431 [3]) [µM] | Activity (A-431 [4]) | diameter of the inhibition zone (DIZ) (Micrococcus luteus) [mm] | IC50 [5] [µM] | diameter of the inhibition zone (DIZ) (Aspergillus niger) [mm] | IC50 (MCF7) [µM] | diameter of the inhibition zone (DIZ) (Pseudomonas aeruginosa) [mm] | Activity (A-431 [6])
COc1ccc(N(CC(=O)NCCC[Te]c2ccccc2)C(=O)/C=C/c2ccccc2)cc1 | -0.84 | 0.834 | 1.31 | 0 | 12 | 0 | 13 | 11 | 11 | 6 | Dose-dependent effect | 8 | 5 | 0 | 2 | 9 | –
NC(N)=S [THIOUREA] | – | 0.728 | – | – | – | – | – | – | – | – | – | – | – | – | – | – | –
Cc1ccccc1 [TOLUENE] | – | 1.508 | – | – | – | – | – | – | – | – | – | – | – | – | – | – | –
O=C(COC(=O)C#Cc1ccccc1)NCCC[Te]c1ccccc1 | -1.04 | 0.794 | 0.9 | 0 | 15 | 0 | 0 | 0 | 0 | 7 | Dose-dependent effect | 9 | 7 | 0 | 1 | 0 | –
O=C(COC(=O)/C=C/c1ccccc1)NCCC[Te]c1ccccc1 | -0.06 | 1.356 | 3.01 | 0 | 0 | 0 | 0 | 0 | 0 | 6 | Dose-dependent effect | 7 | 11 | 0 | 1 | 0 | –
c1ccc2ccccc2c1 | 0.2 | 1.894 | – | – | – | – | – | – | – | – | – | – | – | – | – | – | –
c1ccccc1 [BENZENE] | -0.53 | – | – | – | – | – | – | – | – | – | – | – | – | – | – | – | –
COc1ccc(N(CC(=O)NCCCSc2ccccc2)C(=O)CCSC2=C(C)C(=O)c3ccccc3C2=O)cc1 | 0.48 | 2.94 | 4.2 | 0 | 0 | 0 | 0 | 0 | 0 | 17 | – | 0 | 26 | 0 | 16 | 0 | –

Second part, led by results:

log K [1] | Retention_time [min] | logP [2] | SMILES | diameter of the inhibition zone (DIZ) (Saccharomyces cerevisiae) [mm] | diameter of the inhibition zone (DIZ) (Mycolicibacterium phlei) [mm] | diameter of the inhibition zone (DIZ) (Candida albicans) [mm] | diameter of the inhibition zone (DIZ) (Klebsiella pneumoniae) [mm] | diameter of the inhibition zone (DIZ) (Escherichia coli) [mm] | diameter of the inhibition zone (DIZ) (Staphylococcus aureus) [mm] | IC50 (A-431 [3]) [µM] | Activity (A-431 [4]) | diameter of the inhibition zone (DIZ) (Micrococcus luteus) [mm] | IC50 [5] [µM] | diameter of the inhibition zone (DIZ) (Aspergillus niger) [mm] | IC50 (MCF7) [µM] | diameter of the inhibition zone (DIZ) (Pseudomonas aeruginosa) [mm] | Activity (A-431 [6])
0.6 | 3.615 | – | c1ccc2c(c1)ccc1ccccc12 | – | – | – | – | – | – | – | – | – | – | – | – | – | –
-0.01 | 1.434 | 3.3 | COc1ccc(N(CC(=O)NCCC[Se]c2ccccc2)C(=O)CNC(=O)OC(C)(C)C)cc1 | 0 | 0 | 0 | 0 | 0 | 0 | ≥ 100 | – | 0 | ≥ 100 | 0 | ≥ 100 | 0 | –
-0.03 | 1.407 | 3.1 | COc1ccc(N(CC(=O)NCCCSc2ccccc2)C(=O)c2ccccc2)cc1 | 0 | 0 | 0 | 0 | 0 | 0 | ≥ 100 | – | 0 | ≥ 100 | 0 | ≥ 100 | 0 | inactive
0.39 | 2.514 | 4 | COc1ccc(N(CC(=O)NCCCSc2ccccc2)C(=O)/C=C/c2ccccc2)cc1 | 0 | 15 | 0 | 0 | 0 | 0 | ≥ 100 | – | 0 | ≥ 100 | 0 | ≥ 100 | 0 | –
0.27 | 2.088 | 3.7 | COc1ccc(N(CC(=O)NCCC[Se]c2ccccc2)C(=O)/C=C/c2ccccc2)cc1 | 0 | 0 | 0 | 0 | 0 | 0 | ≥ 100 | – | 0 | ≥ 100 | 0 | ≥ 100 | 0 | inactive
-0.25 | 1.134 | 2.6 | COc1ccc(N(CC(=O)NCCC[Se]c2ccccc2)C(=O)C#Cc2ccccc2)cc1 | 0 | 0 | 0 | 0 | 0 | 0 | ≥ 100 | – | 0 | ≥ 100 | 19 | ≥ 100 | 0 | –
0.55 | 3.297 | 4.23 | COc1ccc(N(CC(=O)NCCC[Se]c2ccccc2)C(=O)CCSC2=C(C)C(=O)c3ccccc3C2=O)cc1 | 0 | 0 | 0 | 0 | 0 | 0 | 17 | – | 7 | 24 | 0 | 8 | 0 | –
-0.94 | 0.811 | – | CC(=O)Nc1ccccc1 [ACETANILIDE] | – | – | – | – | – | – | – | – | – | – | – | – | – | –
0.3 | 2.17 | 3.12 | COc1ccc(N(CC(=O)NCCCSc2ccccc2)C(=O)CNC(=O)OC(C)(C)C)cc1 | 0 | 0 | 0 | 0 | 0 | 0 | ≥ 100 | – | 0 | ≥ 100 | 0 | ≥ 100 | 0 | –
-0.12 | 1.285 | – | Cc1ccc(C(C)C)c(O)c1 [THYMOL] | – | – | – | – | – | – | – | – | – | – | – | – | – | –
